The values below come from ChEMBL document CHEMBL5038617, “1,2,4-Triazole-3-thione compounds with a 4-ethyl alkyl/aryl sulfide substituent are broad-spectrum metallo-β-lactamase inhibitors with re-sensitization activity” (Eur J Med Chem, 2021).

The test system of series [1] is Bacteria. Kind of series: Inhibition of bacterial Metallo-beta-lactamase VIM-2 (unknown origin) assessed as substrate hydrolysis at 100 uM using meropenem as substrate by UV-visible spectrometry analysis. Put shortly: (§1)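 Purified MBL enzyme at 1–70 nM final, in 50 mM HEPES pH 7.5 at 30 °C with 0.5% DMSO. Reporter substrate 150 µM imipenem or meropenem; hydrolysis read at 300 nm. […] Ki measured when inhibition exceeded 75%, by competitive-model v0/vi vs [I] slope or Dixon plot. Some runs used 10 min enzyme–inhibitor preincubation. Triplicate.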

Series [2] is described as follows: Inhibition of bacterial New Delhi metallo-beta-lactamase 1 (unknown origin) assessed as substrate hydrolysis using meropenem as substrate by UV-visible spectrometry analysis. Also noted: species or system Bacteria. Put shortly: as §1
The subject of series [3] is Bacteria. Briefly: Inhibition of bacterial Metallo-beta-lactamase VIM-4 (unknown origin) assessed as substrate hydrolysis at 100 uM using meropenem as substrate by UV-visible spectrometry analysis. The essentials: as §1
For series [4], the system named is Bacteria. Briefly: Inhibition of bacterial Metallo-beta-lactamase VIM-1 (unknown origin) assessed as substrate hydrolysis at 100 uM using meropenem as substrate by UV-visible spectrometry analysis. The essentials:
as §1

In series [5] the test system is Bacteria. Briefly: Inhibition of bacterial Metallo-beta-lactamase IMP-1 (unknown origin) assessed as substrate hydrolysis at 100 uM using meropenem as substrate by UV-visible spectrometry analysis. The essentials: as §1
The nature of series [6]: Inhibition of bacterial Metallo-beta-lactamase VIM-1 (unknown origin) assessed as substrate hydrolysis using meropenem as substrate by UV-visible spectrometry analysis. On the set-up: species or system Bacteria. Put shortly:
as §1

Series [7] is described as follows: Inhibition of bacterial Metallo-beta-lactamase VIM-4 (unknown origin) assessed as substrate hydrolysis using meropenem as substrate by UV-visible spectrometry analysis. On the set-up: species or system Bacteria. Put shortly:
as §1

Series [8] deals with Bacteria. Kind of series: Inhibition of bacterial New Delhi metallo-beta-lactamase 1 (unknown origin) assessed as substrate hydrolysis at 100 uM using meropenem as substrate by UV-visible spectrometry analysis. Put shortly:
as §1

The nature of series [9]: Inhibition of bacterial Metallo-beta-lactamase VIM-2 (unknown origin) assessed as substrate hydrolysis using meropenem as substrate by UV-visible spectrometry analysis. Also noted: species or system Bacteria. The essentials: as §1
Series [10] has as its system Klebsiella pneumoniae. Briefly: Synergistic antibacterial activity against Klebsiella pneumonia 7023 clinical isolate strain producing Metallo-beta-lactamase VIM-1 assessed as meropenem MIC in presence of meropenem incubated for 24 hrs by broth microdilution method. The series is classed as functional. Put shortly:
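CLSI broth microdilution in Mueller-Hinton broth with 5 × 10^4 CFU/well. Meropenem two-fold serial dilutions tested with and without inhibitor fixed at 32 µg/mL, inhibitor added before antibiotic. DMSO ≤1%. […] Growth controls included. Triplicate.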
A general note: Broth dilution looks for growth in wells or tubes with falling amounts of substance.

Series [11] in a line: Inhibition of bacterial Metallo-beta-lactamase IMP-1 (unknown origin) assessed as substrate hydrolysis using meropenem as substrate by UV-visible spectrometry analysis. Also noted: species or system Bacteria. Put shortly:
as §1

The test system of series [12] is Klebsiella pneumoniae. Briefly: Synergistic antibacterial activity against Klebsiella pneumonia VA 416/02 clinical isolate strain producing Metallo-beta-lactamase VIM-4 assessed as meropenem MIC in presence of meropenem incubated for 24 hrs by broth microdilution method. The following applies: VA 416/02, 24 h.
The test system of series [13] is HeLa. Briefly: Cytotoxicity against human HeLa cells assessed as LDH release measured after 24 hrs by CytoTox96 nonradioactive assay. The series is classed as functional, cell-based. Put shortly:
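HeLa cells (20,000/well) incubated 24 h at 37 °C, 5% CO2 in DMEM with 10% FBS, 4.5 mg/mL glucose and 2 mM L-glutamine, with compound up to 250 µM. LDH release measured. Medium-only control and Triton X-100 maximum-release control included. % cytotoxicity = 100 × sample/maximum release. IC50 taken as 50% cytotoxicity.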
Background: LDH in the medium is a marker of cell lysis.

The nature of series [14]: Cytotoxicity against human PBMC cells assessed as cell viability measured after 24 hrs by flowcytometry method. Type of series: toxicity, cell-based. To be noted: human, PBMC cells. Put shortly: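 PBMC from four individual donors were isolated by density centrifugation, frozen, thawed and resuspended at 1.10e6/mL in RPMI with 10% FBS. Compound added from 20 mM DMSO stock by serial dilution in RPMI; final concentrations 500–7.8 µM, in duplicate. After 24 h, live cells counted by flow cytometry using FSC/SSC gating. IC50 calculated for each donor.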

SMILES strings stand for the structures.

Regarding `FC(F)(F)c1cc(SCCn2c(-c3ccccc3)n[nH]c2=S)c2ccccc2n1`, the inhibition in series [1] is less than 30%; in [3] it was less than 30%; in series [4] it was 37%; in [5] it was less than 30%. The Ki in series [2] was 12.9 µM.

Turning to `S=c1[nH]nc(-c2ccc(OCc3ccccc3)cc2)n1CCSCc1ccccc1`, the values for the inhibition in series [1], in [5] and in series [8] were less than 30%, 60% and less than 30%, respectively. Also, the inhibition constant (Ki) came out at 2.24 µM in [6] and 1.04 µM in series [7].

For the molecule `S=c1[nH]nc(-c2ccccc2)n1CCSc1nc(-c2ccccc2)n[nH]1`, the inhibition in series [1] was 44%; in series [3], 52%; in series [4], less than 30%; in series [5], 32%; in [8], less than 30%.

Take `S=c1[nH]nc(-c2ccccc2)n1CCSc1ccccc1`: the Ki is 11 µM in series [2]; 1.26 µM in [6]; 0.54 µM in [7]; 1.57 µM in [9]; 3.35 µM in series [11]. The MIC in [10] and in series [12] was 1 µg/mL each time.

Consider `O=C(O)C(SCCn1c(-c2ccccc2)n[nH]c1=S)c1ccccc1` (stereo unspecified), for which the figures for the Ki in [6], in [7] and in [9] were 1.65 µM, 0.21 µM and 0.19 µM, respectively. The inhibition in series [5] was 30%; in series [8] it was 40%. Besides, the MIC was determined as 4 µg/mL in series [10] and 2 µg/mL in [12].

For `O=[N+]([O-])c1ccc(CSCCn2c(-c3ccccc3)n[nH]c2=S)cc1`, the Ki came out at 11.1 µM in series [2]; 0.43 µM in [6]; 0.88 µM in [7]; 1.29 µM in [9]; 3.63 µM in [11]. In addition, the MIC in series [10] came out at 2 µg/mL; in series [12], 1 µg/mL.

As to `O=C(O)CCSCCn1c(-c2ccccc2)n[nH]c1=S`, the Ki in series [6] turned out to be 1.99 µM; in [7], 1.98 µM; in series [9], 1.91 µM. The inhibition in series [5] is 67%; in [8], 59%. In addition, the minimum inhibitory concentration (MIC) in series [10] stood at 2 µg/mL; in [12], 1 µg/mL.

With `Fc1ccc(CSCCn2c(-c3ccccc3)n[nH]c2=S)c(F)c1`, the inhibitory constant (Ki) in series [2] stood at 12 µM; in series [6], 1.33 µM; in series [7], 1.18 µM; in series [9], 0.94 µM; in series [11], 8.67 µM. Further, the minimum inhibitory concentration (MIC) came to 2 µg/mL in series [10] and 1 µg/mL in series [12].

`S=c1[nH]nc(-c2ccccc2)n1CCOCc1ccccc1`: the inhibition constant (Ki) amounted to 1.02 µM in [6], 2.06 µM in series [7] and 3.16 µM in series [9]. Further, the inhibition is 42% in [5] and 33% in series [8]. Also, the MIC in series [10] was determined as 4 µg/mL; in [12], 2 µg/mL.

On to `O=[N+]([O-])c1ccccc1CSCCn1c(-c2ccccc2)n[nH]c1=S`, for which the inhibitory constant (Ki) in series [2] came to 13.2 µM; in [6], 0.48 µM; in series [7], 0.56 µM; in [9], 0.57 µM; in series [11], 19 µM. Moreover, the inhibition in [5] is 72%. In addition, the values for the MIC in series [10] and in series [12] were 2 µg/mL and 1 µg/mL, respectively.

In the case of `COc1ccc(O)c(-c2n[nH]c(=S)n2CCSCc2ccccc2)c1`, the inhibition constant Ki amounted to 0.18 µM in series [6], 0.6 µM in series [7] and 1.65 µM in series [9]. The inhibition was 63% in series [5] and 46% in series [8]. Also, the MIC in [10] and in [12] was 2 µg/mL in each case.

Turning to `S=c1[nH]nc(-c2ccccc2)n1CCSc1cccc2ccccc12`, the inhibition constant (Ki) in series [6] is 0.48 µM; in series [7], 0.25 µM; in series [9], 1 µM. The inhibition in [5] and in series [8] was less than 30% throughout. In addition, the figures for the MIC in [10] and in series [12] were 8 µg/mL and 16 µg/mL, respectively.

For the molecule `S=c1[nH]nc(-c2ccccc2)n1CCCSc1ccccc1`, the Ki stood at 2.98 µM in [6], 4.85 µM in series [7] and 1.35 µM in series [9]. For the same molecule, the figures for the inhibition in series [5] and in [8] were 46% and 42%, respectively. Moreover, the MIC was found to be 2 µg/mL in series [10] and 1 µg/mL in [12].

In the case of `Nc1ccccc1SCCn1c(-c2ccccc2)n[nH]c1=S`, the Ki was 16.3 µM in [2]; 0.47 µM in series [6]; 0.41 µM in [7]; 1.15 µM in series [9]; 22.2 µM in [11]. In addition, the minimal inhibitory concentration (MIC) in [10] came out at 4 µg/mL; in series [12], 2 µg/mL.

Turning to `O=C(O)C(CSCCn1c(-c2cccc(-c3ccccc3)c2)n[nH]c1=S)c1ccccc1` (stereo unspecified), the Ki in series [2] amounted to 20.3 µM; in [6], 1.39 µM; in series [7], 0.21 µM; in series [9], 0.37 µM. Also, the inhibition in series [5] was 56%. Also, the MIC in series [10] amounted to 4 µg/mL; in [12], 2 µg/mL.

On to `S=c1[nH]nc(-c2ccccc2-c2ccccc2)n1CCSCc1ccccc1`, for which the inhibition in series [1] was less than 30%; in series [5], 35%; in series [8], less than 30%.

`S=c1[nH]nc(-c2ccccc2)n1CCSc1nc2ccccc2s1`: the inhibition is 30% in [1]; 44% in series [3]; less than 30% in series [4]; 47% in series [5]; less than 30% in series [8].

Regarding `O=C(O)CSCCn1c(-c2ccccc2)n[nH]c1=S`, the Ki in series [6] is 2.36 µM; in [7] it was 0.71 µM; in [9] it was 0.81 µM. Besides, the inhibition in [5] is less than 30%; in series [8] it was 40%. Moreover, the figures for the MIC in series [10] and in [12] were 2 µg/mL and 4 µg/mL, respectively.

For `Cc1ccccc1-c1n[nH]c(=S)n1CCSCc1ccccc1`, the Ki is 13 µM in [2]; 0.4 µM in series [6]; 0.5 µM in series [7]; 0.8 µM in [9]; 44 µM in series [11]. Moreover, the IC50 in series [13] amounted to 121 µM. In addition, the MIC in series [10] came out at 4 µg/mL; in series [12], 2 µg/mL.

With `Fc1ccccc1CSCCn1c(-c2ccccc2)n[nH]c1=S`, the IC50 at 24 h in series [14] was determined as 175 µM. Besides, the Ki was 11.9 µM in [2]; 0.59 µM in [6]; 0.32 µM in series [7]; 0.28 µM in series [9]; 12.1 µM in series [11]. Moreover, the concentration for half-maximal inhibition (IC50) in series [13] was found to be 165 µM. In addition, the MIC in series [10] is 1 µg/mL; in [12], 2 µg/mL.

For `Cc1nnc(SCCn2c(-c3ccccc3)n[nH]c2=S)s1`, the inhibition in series [1] is 56%; in series [5], less than 30%; in series [8] it was less than 30%. Moreover, the inhibition constant (Ki) worked out at 2.17 µM in series [6] and 2.95 µM in [7]. Further, the MIC in series [10] and in series [12] was 2 µg/mL in each case.

On to `Fc1ccc(CSCCn2c(-c3ccccc3)n[nH]c2=S)cc1`, for which the Ki in series [2] was found to be 15.1 µM; in series [6], 2.22 µM; in [7], 1.11 µM; in [9] it was 0.83 µM; in series [11] it was 9.66 µM. Also, the minimal inhibitory concentration (MIC) in series [10] turned out to be 8 µg/mL; in series [12], 2 µg/mL.

In the case of `O=C(O)C(CSCCn1c(-c2ccccc2)n[nH]c1=S)c1ccccc1` (stereo unspecified), the Ki in series [2] is 6 µM; in series [6], 0.48 µM; in [7] it was 0.22 µM; in [9], 0.6 µM; in [11], 35 µM. Besides, the IC50 in series [13] is greater than 250 µM. Besides, the values for the MIC in series [10] and in series [12] were 2 µg/mL and 4 µg/mL, respectively.

On to `S=c1[nH]nc(-c2ccccc2)n1CCSCCc1ccccc1`, for which the Ki was 21.1 µM in series [2]; 0.46 µM in [6]; 0.43 µM in series [7]; 1.76 µM in series [9]; 17.7 µM in series [11]. Moreover, the MIC in series [10] amounted to 2 µg/mL; in [12], 1 µg/mL.

As usually defined, the inhibition is the change of the read-out against control, counted positive when it falls. What is called Ki is the dissociation constant of the complex between target and ligand, obtained from inhibition or displacement. One may read the MIC as the least concentration at which growth counts as inhibited. One may read the IC50 as the concentration at which inhibition is half-maximal.
